Measurements: the RNAGym collection of RNA variant scans (doi:10.1038/nmeth.2970)

B1: NELF-E aptamer (parent)
chain: CCCAACGACUGCCGAGCGAGAUUACGCUUGAGCGCCCCACUGAGGAUGCCCACGGGCGAUUGGGGCACGG

Variants of: B1
Assay: HiTS-RAP
Conditions: with NELF-E (Drosophila)
Procedure, shortened: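 Kd came from weighted Hill fits to the first binding curve, with intensities normalised to sequencing intensity and averaged per sequence, keeping only fits whose variance was below 1,000,000. That curve was imaged on an Illumina GAIIx flowcell, where sequenced aptamer DNA templates with a T7 promoter and ter site had been transcribed in situ by T7 RNA polymerase and halted by GST-Tus (30 minutes, 37°C). Before each image, clusters equilibrated for 30 minutes at room temperature with NELF-E-mOrange at 0.064 to 1000 nM in HEPES binding buffer.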

Point of comparison: CCCAACGACUGCCGAGCGAGAGUACGCUUUAGCGCCCCACUGAGGAUGCCCACGGGCGAUUGGGGCACGG [U22G G30U], Kd 6.56 nM. Against it:
- CCCAACGACUGCCGAGCGAGAUUACGCUUGAGCGCCCCACGGGGGAUGCCCACGGGCGAUUGGGGCACGG [U41G A43G] — within 1.5-fold, 8.31 nM
- CCCAACUACUGCCGAGCGAGAUUACGCUCGAGCGCCCCACUGAGGAUGCCCACGGGCGAUUGGGGCACGG [G7U U29C] — within 1.5-fold, 6.86 nM
- CCCAACGACUGCCUAGCGUGAUUACGCUUGAGCGCCCCACUGAGGAUGCCCACGGGCGAUUGGGGCACGG [G14U A19U] — within 1.5-fold, 7.38 nM
- CCCAACGACGGCCGAGCGAGAUUACGCUUGAGCGCCCCACUGAGGAUGCCCACGGGCGAUUGUGGCACGG [U10G G63U] — 1.7-fold higher, 10.9 nM
- CCCAACGUCUGCCGAGCGAGAUUGCGCUUGAGCGCCCCACUGAGGAUGCCCACGGGCGAUUGGGGCACGG [A8U A24G] — within 1.5-fold, 6.05 nM
- CCCAACGGUUGCCGAGCGAGAUUACGCUUGAGCGCCCCACUGAGGAUGCCCACGGGCGAUUGGGGCACGG [A8G C9U] — within 1.5-fold, 5.53 nM
- CCCAACUACUGCCGAGCGAGAUUACGCUUGAGCGCCCCACUGGGGAUGCCCACGGGCGAUUGGGGCACGG [G7U A43G] — 8.8-fold higher, 58 nM
- CCCAACGGCUGCUGAGCGAGAUUACGCUUGAGCGCCCCACUGAGGAUGCCCACGGGCGAUUGGGGCACGG [A8G C13U] — within 1.5-fold, 4.41 nM
- CCCAACGACUGCCGAGCGAGAUUACGCUUGAGCGCCCCAGUGAGGAUGCCCACGGGCGAUUGGGGCACGG [C40G] — within 1.5-fold, 5.55 nM
- CCCAACGACUGCUGAGCGAGAUUACGCUUGAGCGCCCCACUGAGGAUGCCCACGGGCGAUUGGAGCACGG [C13U G64A] — within 1.5-fold, 8.04 nM
- CCCAACGACUGGCGAGCGAGAUUACGCUUGAGCGCCCCACUGAGGAGGCCCACGGGCGAUUGGGGCACGG [C12G U47G] — within 1.5-fold, 8.13 nM
- CCCAACGACUUCCGAGCGAGAUUACGCUUGAGCGCCCCACUGAGGAUGCCCACGGGCGGUUGGGGCACGG [G11U A59G] — 2.7-fold higher, 17.7 nM
- CCCCACUACUGCCGAGCGAGAUUACGCUUGAGCGCCCCACUGAGGAUGCCCACGGGCGAUUGGGGCACGG [A4C G7U] — within 1.5-fold, 6.88 nM
- CCCAACGACUGCCGAGGGAGAUUACGCUUGAGCGCCCCACUGGGGAUGCCCACGGGCGAUUGGGGCACGG [C17G A43G] — within 1.5-fold, 9.66 nM
- CCCGACGACUGCCGAGCGAGAGUACGCUUGAGCGCCCCACUGAGGAUGCCCACGGGCGAUUGGGGCACGG [A4G U22G] — within 1.5-fold, 5.51 nM
- CCCAACGGCUGCCGAGCGAGAUUACGCUUUAGCGCCCCACUGAGGAUGCCCACGGGCGAUUGGGGCACGG [A8G G30U] — within 1.5-fold, 4.7 nM
- CCCGACGACUGCCGAGCGAGAUUACGCUUGAGCGCCCCACUGAGGAUGCCCACGGGCGAUUGGGGCUCGG [A4G A67U] — within 1.5-fold, 6.47 nM
- CCCAACGACUGCCGUGCGAGAUGACGCUUGAGCGCCCCACUGAGGAUGCCCACGGGCGAUUGGGGCACGG [A15U U23G] — within 1.5-fold, 5.84 nM
- CCCAACGACUGAGGAGCGAGAUUACGCUUGAGCGCCCCACUGAGGAUGCCCACGGGCGAUUGGGGCACGG [C12A C13G] — within 1.5-fold, 5.33 nM
- CCCAACGACUGCCGAGCAAGAUUGCGCUUGAGCGCCCCACUGAGGAUGCCCACGGGCGAUUGGGGCACGG [G18A A24G] — within 1.5-fold, 5.85 nM
- CCCAACGUCUGCCGAGCGAGAUUACGCUUGAGCGCCCCACUGAGGAUGCCCAUGGGCGAUUGGGGCACGG [A8U C53U] — 1.8-fold lower, 3.63 nM
- CCCAACGACUGCGGAGCGAAAUUACGCUUGAGCGCCCCACUGAGGAUGCCCACGGGCGAUUGGGGCACGG [C13G G20A] — within 1.5-fold, 7.5 nM
- CCCAACGACUGCGGAGCGAGAUUGCGCUUGAGCGCCCCACUGAGGAUGCCCACGGGCGAUUGGGGCACGG [C13G A24G] — within 1.5-fold, 5.57 nM
- CCCAACGACUGCCGAGCGAGAGUAUGCUUGAGCGCCCCACUGAGGAUGCCCACGGGCGAUUGGGGCACGG [U22G C25U] — within 1.5-fold, 6.29 nM
- CCCAACGUCUGCCGAGCGAGAUUACGCUUGUGCGCCCCACUGAGGAUGCCCACGGGCGAUUGGGGCACGG [A8U A31U] — within 1.5-fold, 7.11 nM
- CCCAACGACUGCCGAGGGAUAUUACGCUUGAGCGCCCCACUGAGGAUGCCCACGGGCGAUUGGGGCACGG [C17G G20U] — within 1.5-fold, 6.58 nM
- CCCAACGGCUGCCGAGCGAGAUUACGCUUGAGCGCCCCUCUGAGGAUGCCCACGGGCGAUUGGGGCACGG [A8G A39U] — 3.3-fold higher, 21.7 nM
- CCCAACGACAGCCGAGCGAGAUUACGCUUGAGCGCCCCACUGAGGAUGCCCACGGGCGAUUGGGGCUCGG [U10A A67U] — within 1.5-fold, 9.22 nM
- CCCAACGACUGCGGAGCGAGAUUACGCUUGAGCGCCCCACUGAGGAUGCCCAUGGGCGAUUGGGGCACGG [C13G C53U] — 1.9-fold lower, 3.49 nM
- CCCAUCGACUGCCGAGCGAGAUUACGCUUGAGCGCCCCACUGAGGAUGCCCGCGGGCGAUUGGGGCACGG [A5U A52G] — within 1.5-fold, 7.25 nM
- CCCAACGACGGCCGAGCGAGAUUACGCUUGAACGCCCCACUGAGGAUGCCCACGGGCGAUUGGGGCACGG [U10G G32A] — within 1.5-fold, 4.44 nM
- CCCAACGACUGCCGAGCGAGAUGACGCUUGAGCGCCCCACUGAGGAUGCCCACGGGCGAUUGGGGCUCGG [U23G A67U] — within 1.5-fold, 7.58 nM
- CCCAACGACUGCCGAGGGAGAUUACGCGUGAGCGCCCCACUGAGGAUGCCCACGGGCGAUUGGGGCACGG [C17G U28G] — within 1.5-fold, 6.4 nM
- CCCAACGGCUGCCGAGCGAGAUUACGCUCGAGCGCCCCACUGAGGAUGCCCACGGGCGAUUGGGGCACGG [A8G U29C] — within 1.5-fold, 5.69 nM
- CCCAACGAGUGCCGAGCGAGAUUACGCUUGAGCGCCCCACUGAGGAUGCCCACGGGCGAGUGGGGCACGG [C9G U60G] — within 1.5-fold, 6.72 nM
- CCCAACGACUGCCGAGCGAGAUUACGCUCGAGCGCUCCACUGAGGAUGCCCACGGGCGAUUGGGGCACGG [U29C C36U] — within 1.5-fold, 6 nM
- CCCAACGACUGCAGAGCGAGAGUACGCUUGAGCGCCCCACUGAGGAUGCCCACGGGCGAUUGGGGCACGG [C13A U22G] — within 1.5-fold, 5.85 nM
- CCCAACGACUGCCGAGUGAGAUUACGCUUGAGCGCCCCACUGAGGAUGCCCACAGGCGAUUGGGGCACGG [C17U G54A] — 1.8-fold higher, 11.6 nM
